Activity calls are given as the source filed them. The rule behind the calls is not given here.
Columns and labels:
[1] = test system: Rattus norvegicus; assay: Antiinflammatory activity in Wistar rat assessed as inhibition of carrageenan-induced paw swelling at 2 x 50 mg/kg, po administered 0.5 to 3 hrs prior to carrageenan challenge measured after 2.5 hrs by plethysmographic analysis relative to control; assay type: functional
Outline: (§1)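 Female Wistar rats (in-house bred, 140–170 g; groups of four) were dosed orally twice, 3 and 0.5 h before a plantar injection of 0.1 mL 1% carrageenan in 0.9% saline into the right hind foot. Both feet were measured by mercury-displacement plethysmography 2.5 h later, and the right-minus-left difference was taken. Group mean % inhibition was calculated against ten concurrent saline-dosed controls, with significance at p < 0.02.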

[2] = Toxicity in po dosed mouse; assay type: organism-based; settings: in vivo
[3] = test system: Rattus norvegicus; assay: Antiinflammatory activity in Wistar rat assessed as inhibition of carrageenan-induced paw swelling at 2 x 100 mg/kg, po administered 0.5 to 3 hrs prior to carrageenan challenge measured after 2.5 hrs by plethysmographic analysis relative to control; assay type: functional; settings: for inhibition in vivo at 100 mg/kg: Rattus norvegicus, Wistar; outline: as §1
[4] = test system: Canis familiaris; assay: Toxicity in dog at 150 mg/kg; assay type: organism-based, Canis lupus familiaris; design: dose 150 mg/kg; settings: in vivo
[5] = test system: Rattus norvegicus; assay: Antiinflammatory activity in Wistar rat assessed as inhibition of carrageenan-induced paw swelling at 100 mg/kg, po administered 0.5 to 3 hrs prior to carrageenan challenge measured after 2.5 hrs by plethysmographic analysis relative to control; assay type: functional
Outline: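 Groups of four female Wistar rats (140–170 g) were dosed orally twice (2 × 50 or 2 × 100 mg/kg), at 3 and 0.5 h before plantar injection of 0.1 mL 1% carrageenan in 0.9% saline into the right hind foot. Right minus left foot volume was read by mercury-displacement plethysmograph at 2.5 h. Mean group swelling was expressed as % inhibition versus ten concurrent saline-dosed controls; significance p < 0.02.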

Work on `c1cc(N2CCCCC2)ccc1CCN1CCCCC1` yielded an inhibition in vivo at 50 mg/kg [1] of 46% and an LD50 [2] of 400 mg/kg.

`CC(C(=O)O)c1ccc(N2CCCCC2)c(Cl)c1` (stereo unspecified) gave an inhibition in vivo at 100 mg/kg [3] of 53% and an LD50 [2] of 1200 mg/kg.

With `CC(N)Cc1ccc(N2CCCCC2)cc1.O=C(O)CCC(=O)O` (stereo unspecified) the inhibition in vivo at 50 mg/kg [1] was 33% and the LD50 [2] was 600 mg/kg.

In the case of `CC(C)(CN)c1ccc(N2CCCCC2)cc1.O=C(O)CCC(=O)O`, the inhibition in vivo at 50 mg/kg [1] is reported as 34% and the LD50 [2] is reported as 400 mg/kg.

Work on `NCCCCCCc1ccc(N2CCCCC2)cc1.O=C(O)CCC(=O)O` yielded an inhibition in vivo at 100 mg/kg [3] of 57% and an LD50 [2] of 1200 mg/kg.

For `O=C(O)Cc1ccc(N2CCCCC2)cc1`, the inhibition in vivo at 100 mg/kg [3] was 51% and the LD50 [2] was 800 mg/kg.

In the case of `NCC(C(=O)O)c1ccc(N2CCCCC2)cc1` (stereo unspecified), the inhibition in vivo at 100 mg/kg [3] is reported as 40% and the LD50 [2] is reported as > 1600 mg/kg.

With `CN(CCc1ccc(N2CCCCC2)cc1)C(=O)C(F)(F)F.Cl` the inhibition in vivo at 100 mg/kg [3] was 38% and the LD50 [2] was 1600 mg/kg.

`NCCCCc1ccc(N2CCCCC2)cc1.O=C(O)O` showed an inhibition in vivo at 100 mg/kg [3] of 54% and an LD50 [2] of 600 mg/kg.

For `C[C@]12CCC(=O)C=C1CC[C@@H]1[C@@H]2[C@@H](O)C[C@@]2(C)[C@H]1CC[C@]2(O)C(=O)CO` [HYDROCORTISONE], the inhibition in vivo at 50 mg/kg [1] was 35%.

`OCCc1ccc(N2CCCCC2)cc1` gave an inhibition in vivo at 100 mg/kg [3] of 51% and an LD50 [2] of 1200 mg/kg.

`CC(CN(C)C)c1ccc(N2CCCCC2)cc1.Cl` (stereo unspecified) gave an inhibition in vivo at 100 mg/kg [3] of 70% and an LD50 [2] of 600 mg/kg.

With `CC(C)c1ccc(N2CCCCC2)cc1.Cl` the inhibition in vivo at 50 mg/kg [1] was 30% and the LD50 [2] was 1200 mg/kg.

For `CC(C)(O)c1ccc(N2CCCCC2)cc1`, the inhibition ([1]; at 50 mg/kg) was “inactive” and the LD50 [2] was 600 mg/kg.

`O=C(Cc1ccc(N2CCCCC2)cc1)NCCc1ccc(N2CCCCC2)cc1` gave an inhibition in vivo at 100 mg/kg [3] of 22% and an LD50 [2] of 1600 mg/kg.

Molecule `O=C(NCCc1ccc(N2CCCCC2)cc1)C(F)(F)F` has an inhibition in vivo at 100 mg/kg [3] of 60% and an LD50 [2] of 1600 mg/kg.

`CCCCC1C(=O)N(c2ccccc2)N(c2ccccc2)C1=O` [PHENYLBUTAZONE] gave an inhibition in vivo at 100 mg/kg [3] of 50%.

`CC(C(=O)O)c1ccc(N2CCCCC2)cc1` (stereo unspecified) showed an inhibition in vivo at 50 mg/kg [1] of 68% and an LD50 [2] of 800 mg/kg.

Work on `CC(CNC(=O)C(F)(F)F)c1ccc(N2CCCCC2)cc1` (stereo unspecified) yielded an inhibition in vivo at 50 mg/kg [1] of 32% and an LD50 [2] of 600 mg/kg.

Molecule `O=C(O)Cc1ccc(N2CCCCC2)c(Cl)c1` has an inhibition in vivo at 100 mg/kg [3] of 43% and an LD50 [2] of 800 mg/kg.

With `Cl.NCCc1cccc(N2CCCCC2)c1` the inhibition in vivo at 50 mg/kg [1] was 39% and the LD50 [2] was 600 mg/kg.

With `Cl.NCCc1ccc(N2CCCCC2)cc1` the inhibition in vivo at 100 mg/kg ([3]; po) was 55% and the LD50 [2] was 1200 mg/kg.

For `CC(CN)c1ccc(N2CCCCC2)c(Cl)c1.Cl` (stereo unspecified), the inhibition in vivo at 50 mg/kg [1] was 39% and the LD50 [2] was 600 mg/kg.

In the case of `NCCCCc1ccc(N2CCCCC2)c(Cl)c1.O=C(O)CCC(=O)O`, the inhibition in vivo at 100 mg/kg [3] is reported as 71% and the LD50 [2] is reported as 1600 mg/kg.

Molecule `CNCCc1ccc(N2CCCCC2)cc1.O=C(O)CCC(=O)O` has an inhibition in vivo at 50 mg/kg [1] of 33% and an LD50 [2] of 600 mg/kg.

`CC(CO)c1ccc(N2CCCCC2)cc1` (stereo unspecified) gave an inhibition in vivo at 100 mg/kg [3] of 71% and an LD50 [2] of 1600 mg/kg.

In the case of `NCCc1ccc(N2CCCCC2)cc1.O=C(O)O`, the “inhibition (INH)” value [3] is reported as 54% and the LD50 [2] is reported as 800 mg/kg.

With `CC(CN)c1ccc(N2CCCCC2)cc1.Cl` (stereo unspecified) the inhibition in vivo at 50 mg/kg [1] was 57%, the Activity [4] was “Toxic” and the LD50 [2] was 600 mg/kg.

Molecule `Cl.[2H]C([2H])(N)C(C)c1ccc(N2CCCCC2)cc1` (stereo unspecified) has an inhibition in vivo at 50 mg/kg [1] of 47% and an LD50 [2] of 600 mg/kg.

For `CC(CN)c1cccc(N2CCCCC2)c1` (stereo unspecified), the inhibition ([3]; at 100 mg/kg) was “inactive” and the LD50 [2] was 600 mg/kg.

In the case of `Cl.NCCc1ccc(N2CCCCC2)c(Cl)c1`, the inhibition in vivo at 100 mg/kg [5] is reported as 58% and the LD50 [2] is reported as 800 mg/kg.
